ChEMBL document CHEMBL3526115, “Differences in the pharmacokinetics of 4-amino-3-chlorophenyl hydrogen sulfate, a metabolite of resatorvid, in rats and dogs” (Drug Metab Dispos, 2012)

Assays:
[1] = Unbound fraction in Crj:CD(SD)IGS rat plasma at 0.125 mg/hr, iv administered as continuous infusion by ultrafiltration method in presence of 62 mg/hr/kg probenecid; format: ADME, organism-based; conditions: with probenecid 62 mg/hr/kg (co-administered)
In short: (§1)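 Rats received a continuous iv infusion of [14C]M-III at 0.125 mg/rat/h, with probenecid co-infused at 16, 31 or 62 mg/h/kg or vehicle alone, for 5 h. Arterial plasma was sampled during infusion. CLtot = infusion rate / steady-state plasma M-III (120–180 min). Unbound fraction was measured by ultrafiltration of 5-h plasma (10,000 MWCO, 1500g, 37°C, 10 min). CLint = CLtot / unbound ratio.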

[2] = Ratio of drug level in kidney cortex to plasma in Beagle dog at 0.5 mg/kg, iv administered as bolus dose by HPLC-based liquid scintillation counting analysis; format: ADME, organism-based, Canis lupus familiaris; set-up: dose 0.5 mg/kg, route intravenous
In short: (§2)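 Rats received [14C]M-III in saline by continuous jugular-vein infusion for 4 h (0.5 mg/rat/h per methods; 0.25 mg/h in legend), then aortic blood and kidneys were collected. Dogs received a 0.5 mg/kg iv bolus, with blood and kidneys (cortex and medulla separated) collected at 24 h. 14C was measured in tissue homogenates and plasma as a tissue/plasma ratio. Rat n = 3, dog n = 2.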

[3] = Drug recovery in Beagle dog urine at 0.5 mg/kg, iv administered as bolus dose measured from 0 to 168 hrs by HPLC-based liquid scintillation counting analysis; format: ADME, organism-based, Canis lupus familiaris; set-up: dose 0.5 mg/kg, route intravenous; conditions: read-out: Drug recovery
In short: (§3)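 After a 0.5 mg/kg iv bolus of [14C]M-III, urine was collected 0–24 h (rat) or 0–168 h (dog) and injected directly onto HPLC with fraction collection and scintillation counting. M-III in urine was derived from the urinary 14C excretion ratio and the [14C]M-III composition. CLrenal = urinary M-III amount / AUC0–24 h (rat) or AUC0–168 h (dog). Unbound CLrenal = CLrenal / free fraction.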

Rattus norvegicus [4] = assay: Intrinsic total body clearance in Crj:CD(SD)IGS rat at 0.125 mg/hr, iv administered as continuous infusion by HPLC based liquid scintillation counting analysis; format: ADME, organism-based; conditions: in vivo; in short: as §1
[5] = In vivo plasma protein binding in Crj:CD(SD)IGS rat at 0.125 mg/hr, iv administered as continuous infusion by ultrafiltration method in presence of 31 mg/hr/kg probenecid; format: ADME, organism-based; conditions: with probenecid 31 mg/hr/kg, read-out: PPB (converted); in short: as §1
Plasma = assay: Plasma concentration in Crj:CD(SD)IGS rat at 0.125 mg/hr, iv administered as continuous infusion by HPLC based liquid scintillation counting analysis; format: ADME, organism-based; conditions: in vivo
In short: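 Rats were continuously infused iv with [14C]M-III at 0.125 mg/rat/h, plus probenecid (4.7, 9.4, 18.6 mg/rat/h) or vehicle. Femoral-artery blood was taken at 0.5, 1, 2, 3 and 4 h, with terminal aortic blood at 5 h. Plasma radioactivity was measured, with probenecid quantified by HPLC-UV at 240 nm against spiked-plasma calibration from 0.1 to 100 µg/ml.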

[6] = Drug uptake in Beagle dog plasma at 0.5 mg/kg, iv administered as bolus dose after 5 mins by HPLC-based liquid scintillation counting analysis; format: ADME, organism-based, Canis lupus familiaris; set-up: dose 0.5 mg/kg, route intravenous
In short: (§4)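 [14C]M-III in saline given as a single iv bolus at 0.5 mg/kg to male rats (tail-vein blood, 5 min–24 h) or male beagle dogs (cephalic-vein blood, 5 min–168 h). Heparinized plasma counted for radioactivity; M-III quantified by HPLC with fraction collection and liquid scintillation counting. C5 min read directly; terminal t1/2 by linear regression, kel = ln2/t1/2, Vd = dose/back-extrapolated C0, CLtot = dose/AUCinf. Mean ± S.D., n = 3.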

[7] = In vitro plasma protein binding in dog at 0.5 ug/ml by ultrafiltration method; format: ADME, cell-free, Canis lupus familiaris; conditions: read-out: PPB (converted)
In short: (§5)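 [14C]M-III in saline was added to rat or dog plasma at final 0.5, 5 and 50 µg/ml. Plasma was ultrafiltered by centrifugation at 1500g and 37°C for 10 min, and 14C was measured in plasma and filtrate. Mean ± S.D., n = 3.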

[8] = Drug excretion in Beagle dog urine assessed as excretion ratio of [14C] at 0.5 mg/kg, iv administered as bolus dose measured from 0 to 168 hrs by HPLC-based liquid scintillation counting analysis; format: ADME, organism-based, Canis lupus familiaris; set-up: dose 0.5 mg/kg, route intravenous; conditions: in vivo
In short: (§6)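 Male rats in metabolic cages with urine/feces separator, or beagle dogs, after a 0.5 mg/kg iv bolus of [14C]M-III in saline. Radioactivity in urine and feces collected 0–24 h (rats) or 0–168 h (dogs) was counted and expressed as percent of dose. Mean ± S.D., n = 3.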

[9] = Drug excretion in Crj:CD(SD)IGS rat urine assessed as excretion ratio of [14C] at 0.5 mg/kg, iv administered as bolus dose measured from 0 to 24 hrs by HPLC-based liquid scintillation counting analysis; format: ADME, organism-based; set-up: dose 0.5 mg/kg, route intravenous; conditions: in vivo; in short: as §6
[10] = Unbound fraction in Crj:CD(SD)IGS rat plasma at 0.125 mg/hr, iv administered as continuous infusion by ultrafiltration method in presence of 16 mg/hr/kg probenecid; format: ADME, organism-based; conditions: with probenecid 16 mg/hr/kg; in short: as §1
[11] = Drug uptake in Crj:CD(SD)IGS rat plasma at 0.5 mg/kg, iv administered as bolus dose after 5 mins by HPLC-based liquid scintillation counting analysis; format: ADME, organism-based; set-up: dose 0.5 mg/kg, route intravenous; in short: as §4
[12] = Renal clearance in Beagle dog at 0.5 mg/kg, iv administered as bolus dose measured from 0 to 168 hrs by HPLC-based liquid scintillation counting analysis; format: ADME, organism-based, Canis lupus familiaris, Kidney; set-up: dose 0.5 mg/kg, route intravenous; conditions: in vivo; in short: as §3
[13] = Drug recovery in Crj:CD(SD)IGS rat urine at 0.5 mg/kg, iv administered as bolus dose measured from 0 to 24 hrs by HPLC analysis; format: ADME, organism-based; set-up: dose 0.5 mg/kg, route intravenous; conditions: read-out: Drug recovery; in short: as §3
[14] = In vitro plasma protein binding in rat at 5 ug/ml by ultrafiltration method; format: ADME, cell-free; conditions: read-out: PPB (converted); in short: as §5
[15] = Ratio of drug level in kidney to plasma in Crj:CD(SD)IGS rat at 0.25 mg/hr, iv administered as continuous infusion by HPLC-based liquid scintillation counting analysis; format: ADME, organism-based; in short: as §2
[16] = In vivo plasma protein binding in Crj:CD(SD)IGS rat at 0.125 mg/hr, iv administered as continuous infusion by ultrafiltration method in presence of 16 mg/hr/kg probenecid; format: ADME, organism-based; conditions: with probenecid 16 mg/hr/kg, read-out: PPB (converted); in short: as §1
[17] = Total body clearance in Beagle dog at 0.5 mg/kg, iv administered as bolus dose by HPLC-based liquid scintillation counting analysis; format: ADME, organism-based, Canis lupus familiaris; set-up: dose 0.5 mg/kg, route intravenous; conditions: in vivo; in short: as §4
[18] = In vivo plasma protein binding in Beagle dog at 0.5 mg/kg, iv administered as bolus dose by ultrafiltration method; format: ADME, organism-based, Canis lupus familiaris; set-up: dose 0.5 mg/kg, route intravenous; conditions: read-out: PPB (converted)
In short: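 Plasma was taken from beagle dogs 24 h after a 0.5 mg/kg iv bolus of [14C]M-III (cephalic vein). Binding was determined by ultrafiltration (1500g, 37°C, 10 min), with 14C measured in plasma and filtrate.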

Rattus norvegicus [19] = assay: Intrinsic total body clearance in Crj:CD(SD)IGS rat at 0.125 mg/hr, iv administered as continuous infusion by HPLC based liquid scintillation counting analysis in presence of 62 mg/hr/kg probenecid; format: ADME, organism-based; conditions: in vivo; in short: as §1
[20] = Total body clearance in Crj:CD(SD)IGS rat at 0.125 mg/hr, iv administered as continuous infusion by HPLC based liquid scintillation counting analysis; format: ADME, organism-based; conditions: in vivo; in short: as §1

## N[14c]1[14cH][14cH][14c](OS(=O)(=O)O)[14cH][14c]1Cl
[1]
  fraction unbound: 0.184
[2]
  Kp: 0.1
[3]
  dose excreted: 19.5%
Rattus norvegicus [4]
  clearance: 130 mL/min/kg
[5]
  fraction unbound: 0.197
Plasma
  Cp: 600 ng/mL
[6]
  concentration at 5 min: 4690 ng/mL
[7]
  fraction unbound at 0.5 ug/ml: 0.098
[8]
  Drug excretion: 44.6%
[9]
  Drug excretion: 84.7%
[10]
  fraction unbound: 0.078
[11]
  concentration at 5 min: 2290 ng/mL
[12]
  CL renal: 0.00468 mL/min/kg
[13]
  dose excreted: 76.9%
[14]
  fraction unbound at 5 ug/ml: 0.078
[15]
  Kp: 3.5
[16]
  fraction unbound: 0.078
[17]
  clearance: 0.0147 mL/min/kg
[18]
  fraction unbound: 0.08
Rattus norvegicus [19]
  CL: 9.38 mL/min/kg
[20]
  clearance: 11.4 mL/min/kg
